From ChEMBL document CHEMBL1151458, “Comparative analysis of the bactericidal activities of amphibian peptide analogues against multidrug-resistant nosocomial bacterial strains” (2008)
Calls of active or inactive are those of the source. The calls are words filed in the database; no cut-off is given here.

What was measured:
[1] = tested on: Pseudomonas aeruginosa; experiment: Bactericidal activity against Pseudomonas aeruginosa isolate 2 with AMP-CFZ-CIP-CTX-CXM-GEN-LVX-IPM-MEM-SXT-TET resistance phenotype assessed as concentration required for >= 3 log10 CFU/ml reduction in viable bacteria in sodium phosphate buffer at pH 7.4 after 1.5 hrs by liquid microdilution assay; format: functional
How it was run: (§1)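 Clinical multidrug-resistant isolates grown to mid-log in tryptone soy broth and stored frozen. Exponential cells resuspended in 10 mM sodium phosphate buffer, pH 7.4, at 1 × 10^7 CFU/ml; 10 μl incubated with graded peptide concentrations in 100 μl at 37°C for 1.5 h. Plated on tryptone soy agar, CFU read after 24 h at 37°C. Peptide stocks in 20% ethanol.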

[2] = tested on: Pseudomonas aeruginosa; experiment: Bactericidal activity against Pseudomonas aeruginosa isolate 3 with AMP-CFZ-CTX-CIP-GEN-IPM-LVX-SXT-TET-TOB resistance phenotype assessed as concentration required for >= 3 log10 CFU/ml reduction in viable bacteria in sodium phosphate buffer at pH 7.4 after 1.5 hrs by liquid microdilution assay; format: functional; how it was run: as §1
[3] = tested on: Enterococcus faecium; experiment: Bactericidal activity against Enterococcus faecium isolate 3 with AMP-CIP-CTX-ERY-GEN-LVX-SXT-TEC-VAN resistance phenotype assessed as concentration required for >= 3 log10 CFU/ml reduction in viable bacteria in 20% heat-inactivated human serum after 1.5 hrs by liquid microdilution assay; format: functional
How it was run: (§2)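 The buffer microdilution kill assay (1 × 10^7 CFU/ml mid-log cells, 10 μl in 100 μl, 37°C, 1.5 h, CFU on tryptone soy agar after 24 h) with serum added to 20% or 40% final. Serum was pooled from five healthy donors, clotted at room temperature, spun at 300 × g and heat-inactivated at 56°C for 30 min.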

[4] = tested on: Staphylococcus aureus; experiment: Bactericidal activity against Staphylococcus aureus isolate 1 with AMC-AMP-CIP-ERY-GEN-OXA-RIF resistance phenotype assessed as concentration required for >= 3 log10 CFU/ml reduction in viable bacteria in 20% heat-inactivated human serum after 1.5 hrs by liquid microdilution assay; format: functional; how it was run: as §2
[5] = tested on: Stenotrophomonas maltophilia; experiment: Bactericidal activity against Stenotrophomonas maltophilia isolate 2 with AMK-CIP-CTX-IPM-MEM-SAM-TZP resistance phenotype assessed as concentration required for >= 3 log10 CFU/ml reduction in viable bacteria in 20% heat-inactivated human serum after 1.5 hrs by liquid microdilution assay; format: functional; how it was run: as §2
[6] = tested on: Acinetobacter baumannii; experiment: Bactericidal activity against Acinetobacter baumannii isolate 3 with AMP-AMC-CFZ-CIP-IPM-SXT-TET-TOB resistance phenotype assessed as concentration required for >= 3 log10 CFU/ml reduction in viable bacteria in 20% heat-inactivated human serum after 1.5 hrs by liquid microdilution assay; format: functional; how it was run: as §2
[7] = tested on: Pseudomonas aeruginosa; experiment: Bactericidal activity against Pseudomonas aeruginosa isolate 1 with AMP-CFZ-CIP-CTX-CXM-GEN-LVX-SXT-TET resistance phenotype assessed as concentration required for >= 3 log10 CFU/ml reduction in viable bacteria in 20% heat-inactivated human serum after 1.5 hrs by liquid microdilution assay; format: functional; how it was run: as §2
[8] = tested on: Staphylococcus aureus; experiment: Antimicrobial activity against Staphylococcus aureus isolate 1 with AMC-AMP-CIP-ERY-GEN-OXA-RIF resistance phenotype at twofold the bactericidal concentration within 30 mins; format: functional, organism-based
How it was run: (§3)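 Time-kill in 10 mM sodium phosphate buffer, pH 7.4: 1 × 10^7 CFU/ml mid-log clinical isolate (10 μl) exposed at 37°C to peptide at the 1.5-h bactericidal concentration or twofold that, in 100 μl. Samples taken from 2 min onward, plated on tryptone soy agar, CFU counted after 24 h at 37°C. Killing taken as ≥3 log10 CFU/ml drop.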

[9] = tested on: Stenotrophomonas maltophilia; experiment: Antimicrobial activity against Stenotrophomonas maltophilia isolate 2 with AMK-CIP-CTX-IPM-MEM-SAM-TZP resistance phenotype assessed as assessed as time to kill at twofold bactericidal concentration; format: functional; how it was run: as §3
[10] = tested on: Acinetobacter baumannii; experiment: Antimicrobial activity against Acinetobacter baumannii isolate 3 with AMP-AMC-CFZ-CIP-IPM-SXT-TET-TOB resistance phenotype assessed as time to kill at bactericidal concentration; format: functional; how it was run: as §3
[11] = tested on: Pseudomonas aeruginosa; experiment: Antimicrobial activity against Pseudomonas aeruginosa isolate 1 with AMP-CFZ-CIP-CTX-CXM-GEN-LVX-SXT-TET resistance phenotype at bactericidal concentration after 30 mins by time kill assay; format: functional, organism-based; how it was run: as §3
[12] = tested on: Pseudomonas aeruginosa; experiment: Antimicrobial activity against Pseudomonas aeruginosa isolate 1 with AMP-CFZ-CIP-CTX-CXM-GEN-LVX-SXT-TET resistance phenotype at twofold bactericidal concentration after 10 to 30 mins by time kill assay; format: functional, organism-based; how it was run: as §3
[13] = tested on: Enterococcus faecium; experiment: Antimicrobial activity against Enterococcus faecium isolate 3 with AMP-CIP-CTX-ERY-GEN-LVX-SXT-TEC-VAN resistance phenotype assessed as time to kill at bactericidal concentration; format: functional; how it was run: as §3
[14] = tested on: Enterococcus faecium; experiment: Antimicrobial activity against Enterococcus faecium isolate 3 with AMP-CIP-CTX-ERY-GEN-LVX-SXT-TEC-VAN resistance phenotype assessed as time to kill at twofold the bactericidal concentration; format: functional, organism-based; how it was run: as §3
[15] = tested on: Enterococcus faecium; experiment: (§4) Bactericidal activity against Enterococcus faecium isolate 3 with AMP-CIP-CTX-ERY-GEN-LVX-SXT-TEC-VAN resistance phenotype assessed as concentration required for >= 3 log10 CFU/ml reduction in viable bacteria in sodium phosphate buffer at pH 7.4 after 1.5 hrs by liquid microdilution assay; format: functional; how it was run: as §1
[16] = tested on: Enterococcus faecium; experiment: Bactericidal activity against Enterococcus faecium isolate 5 with AMP-AMC-CIP-CLI-ERY-GEN-KAN-LVX-SXT-TEC-VAN resistance phenotype assessed as concentration required for >= 3 log10 CFU/ml reduction in viable bacteria in sodium phosphate buffer at pH 7.4 after 1.5 hrs by liquid microdilution assay; format: functional; how it was run: as §1
[17] = tested on: Enterococcus faecium; experiment: as §4, with “isolate 6” for “isolate 3”, “with AMP-AMC-CLI-CRO-CTX-CIP-ERY-GEN-KAN-LVX-SXT-VAN” for “with AMP-CIP-CTX-ERY-GEN-LVX-SXT-TEC-VAN”; format: functional; how it was run: as §1
[18] = tested on: Staphylococcus aureus; experiment: Bactericidal activity against Staphylococcus aureus isolate 1 with AMC-AMP-CIP-ERY-GEN-OXA-RIF resistance phenotype assessed as concentration required for >= 3 log10 CFU/ml reduction in viable bacteria in sodium phosphate buffer at pH 7.4 after 1.5 hrs by liquid microdilution assay; format: functional; how it was run: as §1
[19] = tested on: Staphylococcus aureus; experiment: Bactericidal activity against Staphylococcus aureus isolate 2 with AMC-AMP-CIP-ERY-GEN-LVX-OXA-RIF-TET resistance phenotype assessed as concentration required for >= 3 log10 CFU/ml reduction in viable bacteria in sodium phosphate buffer at pH 7.4 after 1.5 hrs by liquid microdilution assay; format: functional; how it was run: as §1
[20] = tested on: Staphylococcus aureus; experiment: Bactericidal activity against Staphylococcus aureus isolate 3 with AMC-AMP-CIP-ERY-GEN-LVX-OXA resistance phenotype assessed as concentration required for >= 3 log10 CFU/ml reduction in viable bacteria in sodium phosphate buffer at pH 7.4 after 1.5 hrs by liquid microdilution assay; format: functional; how it was run: as §1
[21] = tested on: Stenotrophomonas maltophilia; experiment: Bactericidal activity against Stenotrophomonas maltophilia isolate 1 with AMK-CIP-CTX-IPM-MEM-SAM-TZP resistance phenotype assessed as concentration required for >= 3 log10 CFU/ml reduction in viable bacteria in sodium phosphate buffer at pH 7.4 after 1.5 hrs by liquid microdilution assay; format: functional; how it was run: as §1
[22] = tested on: Stenotrophomonas maltophilia; experiment: Bactericidal activity against Stenotrophomonas maltophilia isolate 2 with AMK-CIP-CTX-IPM-MEM-SAM-TZP resistance phenotype assessed as concentration required for >= 3 log10 CFU/ml reduction in viable bacteria in sodium phosphate buffer at pH 7.4 after 1.5 hrs by liquid microdilution assay; format: functional; how it was run: as §1
[23] = tested on: Stenotrophomonas maltophilia; experiment: Bactericidal activity against Stenotrophomonas maltophilia isolate 4 with AMK-CAZ-CIP-FEP-IPM-SAM-TZP resistance phenotype assessed as concentration required for >= 3 log10 CFU/ml reduction in viable bacteria in sodium phosphate buffer at pH 7.4 after 1.5 hrs by liquid microdilution assay; format: functional; how it was run: as §1
[24] = tested on: Acinetobacter baumannii; experiment: Bactericidal activity against Acinetobacter baumannii isolate 1 with AMP-AMC-CFZ-CIP-IPM-LVX-PIP-SXT-TET resistance phenotype assessed as concentration required for >= 3 log10 CFU/ml reduction in viable bacteria in sodium phosphate buffer at pH 7.4 after 1.5 hrs by liquid microdilution assay; format: functional; how it was run: as §1
[25] = tested on: Acinetobacter baumannii; experiment: Bactericidal activity against Acinetobacter baumannii isolate 2 with AMP-CFZ-CIP-LVX-PIP-SXT resistance phenotype assessed as concentration required for >= 3 log10 CFU/ml reduction in viable bacteria in sodium phosphate buffer at pH 7.4 after 1.5 hrs by liquid microdilution assay; format: functional; how it was run: as §1
[26] = tested on: Acinetobacter baumannii; experiment: Bactericidal activity against Acinetobacter baumannii isolate 3 with AMP-AMC-CFZ-CIP-IPM-SXT-TET-TOB resistance phenotype assessed as concentration required for >= 3 log10 CFU/ml reduction in viable bacteria in sodium phosphate buffer at pH 7.4 after 1.5 hrs by liquid microdilution assay; format: functional; how it was run: as §1
[27] = tested on: Pseudomonas aeruginosa; experiment: Bactericidal activity against Pseudomonas aeruginosa isolate 1 with AMP-CFZ-CIP-CTX-CXM-GEN-LVX-SXT-TET resistance phenotype assessed as concentration required for >= 3 log10 CFU/ml reduction in viable bacteria in sodium phosphate buffer at pH 7.4 after 1.5 hrs by liquid microdilution assay; format: functional; how it was run: as §1

Substance | Activity [1] | Activity [2] | Activity [3] | Activity [4] | Activity [5] | Activity [6] | Activity [7] | Activity [8] | Time [9] | Time [10] | Activity [11] | Activity [12] | Time [13] | Activity [14] | Activity [15] | Activity [16] | Activity [17] | Activity [18] | Activity [19] | Activity [20] | other results
H-FLPLIGRVLSGIL-NH2 [TEMPORIN A] | 48 µM | 96 µM | 48 µM | 48 µM | >192 µM | >193 µM | >194 µM | inactive | 2 min | >=30 min | inactive | Active | 5 min | inactive | 12 µM | 12 µM | 12 µM | 12 µM | 12 µM | 12 µM | Activity [21]: 48 µM; Activity [22]: 12 µM; Activity [23]: 96 µM; Activity [24]: 24 µM; Activity [25]: 12 µM; Activity [26]: 12 µM; Activity [27]: 48 µM
H-IIGPVLGLVGSALGGLLKKI-NH2 [BOMBININ H2] | 16 µM | 8 µM | 64 µM | 64 µM | 128 µM | 128 µM | 128 µM | inactive | 2 min | 2 min | inactive | Active | 5 min | inactive | 4 µM | 8 µM | 4 µM | 16 µM | 16 µM | 8 µM | Activity [21]: 4 µM; Activity [22]: 4 µM; Activity [23]: 16 µM; Activity [24]: 8 µM; Activity [25]: 4 µM; Activity [26]: 8 µM; Activity [27]: 16 µM
